As usually defined, the Ki is a measure of affinity in units of concentration, obtained from inhibition or displacement. High values mean lower affinity, low ones higher affinity. Usually Vmax stands for the top rate of the reaction or transport when substrate is in excess. For orientation: EC50 means the concentration at which the effect is half-maximal. Broadly, the IC50 is the concentration at which inhibition is half-maximal. A high value points to a need for much substance.

Read-outs that look alike come from different tables or passages of the source.

Assay [1] has as its target T1, urease (Canavalia ensiformis, UniProt P07374). Put plainly: Kinetic study of urease inhibition. It is filed as biochemical.
The next assay concerns HeLa (cervical cancer). Put plainly: Cell viability in treated cell lines. Conditions: Homo sapiens, 72 h, read-out: EC50 HeLa. The assay is classed as cell-based. A digest of the protocol: (§1)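 Cells were kept in RPMI 1640 with 10% FCS and penicillin/streptomycin at 37 °C, 5% CO2. They were seeded at 6000 cells/well, held 24 h, then given test compound at 0, 15.62, 31.25, 62.5, 125, 250, 500 and 1000 […] for 72 h. MTT (5 mg/mL) was added for 4 h, formazan dissolved in DMSO, and A570 read. Treatment was done in triplicate. EC50 came from sigmoidal variable-slope nonlinear regression of % growth inhibition.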

For assay [2], the system named is MCF-7 (human breast adenocarcinoma). Description: Cell viability in treated cell lines. Particulars: MCF7, 72 h. The assay is classed as cell-based. The gist of the method:
as §1

Assay [3] addresses T1, urease. Description: Urease inhibitory assay. It is filed as biochemical. The gist of the method: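 Urease in pH 8.2 buffer (0.01 M K2HPO4·3H2O, 1 mM EDTA, 0.01 M LiCl) with 100 mM urea, incubated 15 min at 30 °C with test compound added from a 1 mM solution. Ammonia detected by indophenol: alkali (0.5% NaOH, 0.1% active chloride NaOCl) plus phenol reagent (1% phenol, 0.005% nitroprusside). A630 read after 50 min as change per min; triplicate; acetohydroxamic acid standard; % inhibition.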

Assay [4] relates to MCF-7 cells. Description: Late apoptosis study. It is filed as cell-based, human. Particulars: treated at EC50 of 72 h, 36 h incubation. The gist of the method:
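MCF-7 cells were seeded at 2 × 10^4 on chamber slides and held 24 h at 37 °C, then exposed to test compound for 36 h; untreated cells served as control. Cells were fixed in 4% paraformaldehyde/PBS (pH 7.4) for 25 min at 4 °C and permeabilised with 0.2% Triton X-100 for 5 min. DNA ends were labelled with rTdT/nucleotide mix at 37 °C in the dark. Diluted SSC was added, and nuclei were counterstained with PI (1 μg/mL, 15 min, RT). FITC signal was imaged by high-content microscopy.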

For assay [5], the system named is MCF-7 cells. Description: Early apoptosis study. The assay is classed as cell-based, human. Particulars: treated at EC50 of 72 h for 6 and 9 h. The gist of the method: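 MCF-7 cells were seeded at 10,000 cells/well and held 24 h at 37 °C. The medium was replaced with test compound, alongside a positive control and an untreated control, for 6 and 9 h. Cells were stained with Annexin V-FITC (green) and PI (red) in binding buffer for 10 min at 37 °C. They were imaged by widefield high-content imaging to score early versus late apoptosis and necrosis.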

T1 sequence (P07374 whole entry, looked up): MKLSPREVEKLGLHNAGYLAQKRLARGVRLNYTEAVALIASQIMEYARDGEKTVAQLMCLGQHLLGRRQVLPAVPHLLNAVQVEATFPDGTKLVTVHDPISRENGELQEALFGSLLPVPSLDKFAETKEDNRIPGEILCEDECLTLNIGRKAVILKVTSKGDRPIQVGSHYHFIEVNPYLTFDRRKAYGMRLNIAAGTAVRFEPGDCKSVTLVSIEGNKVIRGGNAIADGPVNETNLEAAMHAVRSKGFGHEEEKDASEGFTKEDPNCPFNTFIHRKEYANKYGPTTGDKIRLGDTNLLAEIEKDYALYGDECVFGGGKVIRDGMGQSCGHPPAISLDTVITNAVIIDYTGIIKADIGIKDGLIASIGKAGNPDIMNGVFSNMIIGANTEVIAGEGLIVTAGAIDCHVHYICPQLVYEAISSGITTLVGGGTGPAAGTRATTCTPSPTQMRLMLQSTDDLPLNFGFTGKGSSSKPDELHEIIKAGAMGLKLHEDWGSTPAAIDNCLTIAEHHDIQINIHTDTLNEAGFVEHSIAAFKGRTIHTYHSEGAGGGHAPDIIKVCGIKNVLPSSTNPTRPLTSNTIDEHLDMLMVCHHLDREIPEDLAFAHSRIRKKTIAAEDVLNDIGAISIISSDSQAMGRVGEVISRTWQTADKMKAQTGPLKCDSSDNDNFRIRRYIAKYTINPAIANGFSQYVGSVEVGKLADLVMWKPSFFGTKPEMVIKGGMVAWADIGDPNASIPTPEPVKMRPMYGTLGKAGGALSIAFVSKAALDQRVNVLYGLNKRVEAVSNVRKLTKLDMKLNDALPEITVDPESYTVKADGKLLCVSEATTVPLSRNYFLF

For `COc1ccc(C2CC(c3ccccc3O)=NN2c2ccccc2)cc1OC` (stereo not shown) [Compound 2g, 1-Phenyl-3(2-hydroxy-phenyl)-5-(3,4-dimethoxyphenyl)-2-pyrazoline], the Ki at urease [1] turned out to be 19.1 µM. Further, the mode of inhibition result on urease [1] (urease) is on record as “competitive inhibition”. The Vmax at urease [1] (urease, at a 20 μM inhibitor concentration) was 5.76 µM/min. The EC50 (in the assay on HeLa (cervical cancer); in assay [2] (read-out: EC50 MCF-7)) was over 500 µM throughout. In addition, 9.13 ± 0.25 µM corresponded to half-maximal inhibition against urease [3] (IC50).
Regarding `Cc1ccc(C2CC(c3ccccc3O)=NN2c2ccccc2)c(C)c1` (stereo not shown) [Compound 2p, 1-Phenyl-3(2-hydroxy-phenyl)-5(2,4-dimethyl-phenyl)-2-pyrazoline], the EC50 (in the assay with HeLa (cervical cancer); in assay [2] (read-out: EC50 MCF-7)) was over 500 µM throughout. Besides, inhibition against urease [3] was half-maximal at 12.2 ± 0.38 µM (IC50).
Consider `Oc1ccccc1C1=NN(c2ccccc2)C(c2ccc(Br)cc2)C1` (stereo not shown) [Compound 2c, 1-Phenyl-3(2-hydroxy-phenyl)-5-(4-bromo-phenyl)-2-pyrazoline], for which the EC50 (in the assay on HeLa (cervical cancer); in assay [2] (read-out: EC50 MCF-7)) was over 500 µM each time. Also, the midpoint of inhibition against urease [3], the IC50, lay at 12.6 ± 0.43 µM.
For `CC(=O)Nc1ccc(C2CC(c3ccccc3O)=NN2c2ccccc2)cc1` (stereo not shown) [Compound 2j, 1-Phenyl-3(2-hydroxy-phenyl)-5-(4-acetamidophenyl)-2-pyrazoline], the EC50 (with HeLa (cervical cancer); in assay [2] (read-out: EC50 MCF-7)) was over 500 µM throughout. The compound further came in with an IC50 on urease [3] of 13.7 ± 0.47 µM.
Take `COc1ccc(C2CC(c3ccccc3O)=NN2c2ccccc2)cc1` (stereo not shown) [Compound 2e, 1-Phenyl-3(2-hydroxy-phenyl)-5-(4-methoxyphenyl)-2-pyrazoline]: the EC50 (with HeLa (cervical cancer); in assay [2] (read-out: EC50 MCF-7)) was over 500 µM in each case. This compound displayed a concentration for half-maximal inhibition (IC50) against urease [3] of 15.4 ± 0.38 µM.
In the case of `CCCCCOC(=O)Nc1nc(=O)n([C@@H]2O[C@H](C)[C@@H](O)[C@H]2O)cc1F` [CP, capecitabine, reference compound], in the assay with MCF-7 cells [4], the “DNA fragmentation (TUNEL, green stain of nuclei)” value is on record as “green-stained nuclei were observed”. Further, in assay [2] (read-out: EC50 on MCF-7), the EC50 stood at 980 µM.
Take `O=C(O)c1ccc(C2CC(c3ccccc3O)=NN2c2ccccc2)cc1` (stereo not shown) [Compound 2h, 1-Phenyl-3(2-hydroxy-phenyl)-5-(4-carboxyphenyl)-2-pyrazoline]: the EC50 (in the assay with HeLa (cervical cancer); in assay [2] (read-out: EC50 MCF-7)) was over 500 µM each time. For the same compound, the IC50 against urease [3] was found to be 11.3 ± 0.51 µM.
Regarding `COc1cc(C2CC(c3ccccc3O)=NN2c2ccccc2)cc(OC)c1OC` (stereo not shown) [Compound 2d, 1-Phenyl-3(2-hydroxy-phenyl)-5-(3,4,5-trimethoxyphenyl)-2-pyrazoline], the EC50 (with HeLa (cervical cancer); in assay [2] (read-out: EC50 MCF-7)) was over 500 µM in each case. Moreover, inhibition on urease [3] was half-maximal at 13.3 ± 0.25 µM (IC50).
Turning to `Oc1ccccc1C1=NN(c2ccccc2)C(c2ccccc2)C1` (stereo not shown) [Compound 2l, 1-Phenyl-3(2-hydroxy-phenyl)-5-phenyl-2-pyrazoline], the EC50 in the assay on HeLa (cervical cancer) is 510 µM; in assay [2] (read-out: EC50 MCF-7), 120 ± 0.1 µM. Besides, the “mode of MCF-7 cell death (Annexin V-FITC/PI staining)” value with MCF-7 cells [5] is given as “induce early apoptosis”. Further, the “DNA fragmentation (TUNEL, green stain of nuclei)” value in the assay on MCF-7 cells [4] is “morphologically detectable (green)”. Also, the “urease IC50 ± SEM” value on urease [3] (pH 8.2, 30 °C, 100 mM urea) is reported as “NA* ^a”.

(Values after article PMC8811919 (ACS Omega, 2022).)
